The values that follow come from ChEMBL document CHEMBL3763115, “Silibinin derivatives as anti-prostate cancer agents: Synthesis and cell-based evaluations” (Eur J Med Chem, 2016).

pIC50: −log10 of the molar value.

A short description of experiment [1]: Antiproliferative activity against human PC3 cells assessed as reduction in cell viability after 3 days by WST-1 cell proliferation assay. In kind it is functional, cell-based. The note with it: PC-3, 72 h. The essentials:
(§1)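 Cells from ATCC; PC-3 and LNCaP grown in RPMI-1640, DU145 in EMEM, each with 10% FBS and 1% penicillin/streptomycin, 37 °C, 5% CO2. 3,200 cells per well, treated at 5 concentrations for 3 days with 0.25% DMSO as vehicle control. WST-1 reagent added, 3 h at 37 °C, absorbance read at 430 nm. IC50 from linear fit of at least five doses, mean of at least triplicates.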
On the technique in general: Tetrazolium assays rely on reduction of a dye to a coloured formazan, in cell work by metabolically active cells.

Experiment [2] in a line: Potency index, ratio of silibinin IC50 to compound IC50 for antiproliferative activity against human PC3 cells. The class given is functional, PC-3. Put shortly:
(§2)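 Ratio of silibinin IC50 to derivative IC50. Both come from the 3-day WST-1 assay run in parallel (5 doses, absorbance at 430 nm, IC50 from linear fit, at least triplicates).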

Experiment [3] has as its system LNCaP. As to the kind of experiment: Potency index, ratio of silibinin IC50 to compound IC50 for antiproliferative activity against human LNCAP cells. In kind it is functional. The essentials: as §2
Experiment [4] is described as follows: Antiproliferative activity against human DU145 cells assessed as reduction in cell viability after 3 days by WST-1 cell proliferation assay. The class given is functional, cell-based. The settings on record: DU-145, 72 h. The essentials: as §1
Experiment [5] is described as follows: Potency index, ratio of silibinin IC50 to compound IC50 for antiproliferative activity against human DU145 cells. In kind it is functional, DU-145. The essentials:
as §2

Experiment [6] concerns LNCaP. Description: Antiproliferative activity against human LNCAP cells assessed as reduction in cell viability after 3 days by WST-1 cell proliferation assay. In kind it is functional, cell-based. The note with it: 72 h. Put shortly:
as §1

For orientation: pIC50 means −log10 of the IC50, conventionally taken in molar units. On to `COc1cc(O)c2c(c1)O[C@H](c1ccc3c(c1)OC(c1ccc(O)c(OC)c1)C(CO)O3)[C@@H](O)C2=O` (stereo partly specified), for which the figures for the pIC50 in experiment [1], in experiment [4] and in experiment [6] were 4.91, 4.60 and 6.36, respectively. Also, the “Ratio IC50” value in experiment [2] was determined as 6; in experiment [3], 98; in experiment [5], 4.

Turning to `COc1cc(O)c2c(=O)c(OC)c(-c3ccc4c(c3)OC(c3ccc(O)c(OC)c3)C(CO)O4)oc2c1` (stereo unspecified), the results for the pIC50 in experiment [1], in experiment [4] and in experiment [6] were 4.82, 4.65 and 5.16, respectively. Further, the “Ratio IC50” value in experiment [2] amounted to 5; in experiment [3] it was 6; in experiment [5] it was 4.

As to `CCCCCOc1cc(O)c2c(=O)c(O)c(-c3ccc4c(c3)OC(c3ccc(O)c(OC)c3)C(CO)O4)oc2c1` (stereo unspecified), the pIC50 was 5.22 in experiment [1], 5.16 in experiment [4] and 5.34 in experiment [6]. Further, the “Ratio IC50” value in experiment [2] was determined as 12; in experiment [3], 9; in experiment [5] it was 14.

Consider `CCOc1cc(O)c2c(=O)c(OCC)c(-c3ccc4c(c3)OC(c3ccc(O)c(OC)c3)C(CO)O4)oc2c1` (stereo unspecified), for which the values for the negative logarithm of the IC50 (pIC50) in experiment [1], in experiment [4] and in experiment [6] were 5.07, 4.98 and 5.25, respectively. Besides, the “Ratio IC50” value in experiment [2] is 9; in experiment [3] it was 8; in experiment [5] it was 9.

`CCCCCOc1cc(O)c2c(c1)O[C@H](c1ccc3c(c1)OC(c1ccc(O)c(OC)c1)C(CO)O3)[C@@H](O)C2=O` (stereo partly specified): the pIC50 in experiment [1] was 5.21; in experiment [4] it was 5.05; in experiment [6], 5.75. Also, the figures for the “Ratio IC50” value in experiment [2], in experiment [3] and in experiment [5] were 12, 24 and 10, respectively.

Turning to `CCCOc1cc(O)c2c(=O)c(O)c(-c3ccc4c(c3)OC(c3ccc(O)c(OC)c3)C(CO)O4)oc2c1` (stereo unspecified), the pIC50 was 5.33 in experiment [1], 5.27 in experiment [4] and 5.36 in experiment [6]. For the same compound, the entries for the “Ratio IC50” value in experiment [2], in experiment [3] and in experiment [5] were 15, 10 and 17, respectively.

In the case of `CCCCOc1cc(O)c2c(=O)c(O)c(-c3ccc4c(c3)OC(c3ccc(O)c(OC)c3)C(CO)O4)oc2c1` (stereo unspecified), the pIC50 in experiment [1] is 5.34; in experiment [4], 5.24; in experiment [6], 5.50. In addition, the entries for the “Ratio IC50” value in experiment [2], in experiment [3] and in experiment [5] were 16, 13 and 16, respectively.

For `COc1cc(C2Oc3cc(-c4oc5cc(OCc6ccccc6)cc(O)c5c(=O)c4OCc4ccccc4)ccc3OC2CO)ccc1O` (stereo unspecified), the pIC50 in experiment [1], in experiment [4] and in experiment [6] was less than 4.00 each time. The “Ratio IC50” value in experiment [2], in experiment [3] and in experiment [5] was less than 1 in each case.

For `CCCCCCCOc1cc(O)c2c(=O)c(OCCCCCCC)c(-c3ccc4c(c3)OC(c3ccc(O)c(OC)c3)C(CO)O4)oc2c1` (stereo unspecified), the pIC50 in experiment [1], in experiment [4] and in experiment [6] was less than 4.00 each time. Moreover, the “Ratio IC50” value in experiment [2], in experiment [3] and in experiment [5] was less than 1 each time.

With `CCCCCCOc1cc(O)c2c(c1)O[C@H](c1ccc3c(c1)OC(c1ccc(O)c(OC)c1)C(CO)O3)[C@@H](O)C2=O` (stereo partly specified), the figures for the pIC50 in experiment [1], in experiment [4] and in experiment [6] were 5.22, 4.95 and 5.78, respectively. Also, the “Ratio IC50” value in experiment [2] is 12; in experiment [3] it was 26; in experiment [5] it was 8.

Take `CCCCOc1cc(O)c2c(=O)c(OCCCC)c(-c3ccc4c(c3)OC(c3ccc(O)c(OC)c3)C(CO)O4)oc2c1` (stereo unspecified): the values for the pIC50 in experiment [1], in experiment [4] and in experiment [6] were 4.34, 4.44 and 4.33, respectively. For the same compound, the “Ratio IC50” value in experiment [2] is 2; in experiment [3], 1; in experiment [5], 3.
